SMARCA2 activ – SMARCA2 function activation, primary screen | 1% of 370,000 active | MG213 cells, MMTV-luciferase reporter, dexamethasone, overnight | activation, % at 9.1 µM; in the data active = activation above about 7.8%
esBAF inh – SWI/SNF esBAF complex inhibition | mouse ES cells, Bmi1-luciferase knock-in reporter, 24 h; 100% = twice the neutral-well signal | reporter increase, % at 12.5 µM | 2% of 350,000 active | AID 602393; in the data active = activation above about 40%;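 also: a rise in the Bmi1 reporter signal indicates esBAF inhibition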
ARFGAP1 inhibitor – inhibitors of rat ARFGAP1; Q62848; Arfgap1-stimulated ARF1 GTP hydrolysis, GDP FP detection; inhibition, % at 16.5 µM; 0.26% of 360,000 active; AID 651572;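 active = inhibition above a per-plate limit, mean inhibition of low control wells plus 3 SD, cut at about 25% in these data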
Target sequence (Q62848 1-136 limits assumed): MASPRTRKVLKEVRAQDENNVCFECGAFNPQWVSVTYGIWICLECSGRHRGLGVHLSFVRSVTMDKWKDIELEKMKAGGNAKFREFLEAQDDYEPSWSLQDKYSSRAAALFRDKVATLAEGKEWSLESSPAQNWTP
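Material: rat Arfgap1 GAP domain (His6, aa 1-136), purified enzyme. Also added: human ARF1(Δ1-17)-GTP substrate. Compound dosing: 16.5 µM single point, 1.26% DMSO. Timing: enzyme reaction 120 min at 25 °C after 20 min preincubation. Signal: GDP detection by fluorescence polarization. Read-out basis: percent inhibition of GAP-stimulated GDP formation, scaled between DMSO and no-Arfgap1 medians.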
ASAP1 GAP inh – ASAP1 ArfGAP inhibition; Q9ULH1; ASAP1-stimulated ARF1 GTP hydrolysis, GDP FP detection; inhibition, % at 16.5 µM; 0.19% of 360,000 active; AID 624377; in the data active = inhibition above about 25%
Target sequence (Q9ULH1 325-724 limits assumed): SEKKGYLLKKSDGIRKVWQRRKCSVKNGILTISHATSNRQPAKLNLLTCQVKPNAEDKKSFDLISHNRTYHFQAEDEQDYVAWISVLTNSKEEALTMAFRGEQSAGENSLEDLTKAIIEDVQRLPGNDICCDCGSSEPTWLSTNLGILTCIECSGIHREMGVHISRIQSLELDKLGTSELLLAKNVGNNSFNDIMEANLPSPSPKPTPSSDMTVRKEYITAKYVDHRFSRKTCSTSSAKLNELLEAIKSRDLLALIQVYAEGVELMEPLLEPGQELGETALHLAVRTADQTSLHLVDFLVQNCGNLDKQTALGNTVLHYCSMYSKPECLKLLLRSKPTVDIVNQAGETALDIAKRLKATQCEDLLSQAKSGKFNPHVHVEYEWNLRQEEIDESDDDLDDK
SMARCA2 act conf – SMARCA2 activation, confirmation screen; shares compounds with SMARCA2 activ; MG213 cells, MMTV-luciferase with dexamethasone, luminescence, overnight; MG213 cells expressing E1A, Rb sequestered; DMSO wells 0%, reference activator 100%; activation, % at 9.1 µM; 30% of 3,500 active;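 active = activation above its plate's cutoff, the mean activation of tested wells plus 3 SD, cut at about 7.9% in these data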
VP16 Luc act – counter-screen for SMARCA2 activators: GAL4-VP16 luciferase reporter activation; shares compounds with SMARCA2 activ; HEK293 GAL4-VP16 pG5luc reporter, luciferase luminescence; scaled: DMSO wells 0%, SAHA wells 100%; activation, % at 9.1 µM; 41% of 3,500 active;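 active = activation above the solvent-only control well mean plus 3 SD, averaged across control plates, cut at about 5.2% in these data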
Of the large screens only hits and unclear results are named; the others gave an inactive call (follow-up assays come after a bar, where shown). The list is not random: actives were taken first. Their share in the collection is about 2.6%.

COc1ccc(OCC(O)CN2CCC(CN3C(=O)c4cccc5cccc(c45)C3=O)CC2)cc1 (stereo not drawn)	SMARCA2 activ 11 (no result: esBAF inh) | SMARCA2 act conf inactive | VP16 Luc act inactive
O=C(Nc1ccccn1)c1ccc2c(c1)OCCO2	SMARCA2 activ 11 | SMARCA2 act conf inactive | VP16 Luc act 6.0
CCc1ccc(-n2nc3cc(C)c(N)cc3n2)cc1	SMARCA2 activ 11 | SMARCA2 act conf inactive | VP16 Luc act 13
C=CCc1cc(Cl)ccc1OCCNCCCOC	SMARCA2 activ 11 (no result: esBAF inh) | SMARCA2 act conf inactive | VP16 Luc act inactive
CCCC(=O)Nc1ccc2c(c1)C(=O)N(C)[C@@H]1CC[C@H](CC(=O)NC3CCCC3)O[C@H]1CO2	none (no result: SMARCA2 activ, ARFGAP1 inhibitor, ASAP1 GAP inh)
COC(=O)C1CCCN(C(=O)C(Cc2ccc3c(c2)OCO3)NC(C)=O)C1 (stereo not drawn)	SMARCA2 activ 16 (no result: esBAF inh, ARFGAP1 inhibitor, ASAP1 GAP inh) | SMARCA2 act conf inactive | VP16 Luc act inactive
Fc1cccc(CSc2ccc(-c3ccco3)nn2)c1	SMARCA2 activ 15, esBAF inh 66 | SMARCA2 act conf 13 | VP16 Luc act 5.5
COc1cccc(-c2ccc([C@@H]3[C@@H](CO)N4CCCCN(S(=O)(=O)c5cn(C)cn5)C[C@@H]34)cc2)c1	none (no result: SMARCA2 activ, ARFGAP1 inhibitor, ASAP1 GAP inh)
CCC(CC)c1nnc(NC(=O)c2ccc3c(c2)OCO3)s1	SMARCA2 activ 10, esBAF inh 58 | SMARCA2 act conf inactive | VP16 Luc act 6.6
COc1ccc(N2CC(C(=O)Nc3ccc(S(=O)(=O)Nc4nc(C)cc(C)n4)cc3)CC2=O)cc1 (stereo not drawn)	SMARCA2 activ 9.4 | SMARCA2 act conf inactive | VP16 Luc act inactive
CC(C)C[C@H]1COc2cc(N3CCC[C@@H]3CO)ccc2S(=O)(=O)N1	none (no result: esBAF inh)
Oc1nc(Nc2ccc(F)cc2)sc1/C=C1\C=Nc2ccccc21	none (no result: esBAF inh)
C[C@@H]1CCCCO[C@@H](CN(C)C(=O)Nc2ccc3c(c2)OCO3)[C@@H](C)CN([C@H](C)CO)C(=O)c2cc(NC(=O)Nc3ccccc3)ccc2O1	none (no result: SMARCA2 activ, ARFGAP1 inhibitor, ASAP1 GAP inh)
CCCC(=O)Nc1nnc(SCC)s1	SMARCA2 activ 8.5 (no result: esBAF inh) | SMARCA2 act conf inactive | VP16 Luc act inactive
C[C@H]1CN([C@@H](C)CO)C(=O)c2cc(NC(=O)CCC(F)(F)F)ccc2O[C@H]1CN(C)Cc1ccccc1	none (no result: SMARCA2 activ, ARFGAP1 inhibitor, ASAP1 GAP inh)
CCSc1nnc(NC(=O)c2csc(C)c2)s1	SMARCA2 activ 8.1 | SMARCA2 act conf inactive | VP16 Luc act 8.8
COc1cc(F)ccc1-c1csc(C(C)(O)c2ccc(F)c(F)c2)n1 (stereo not drawn)	SMARCA2 activ 9.1 | SMARCA2 act conf inactive | VP16 Luc act inactive
CNS(=O)(=O)c1cccc(C(=O)Nc2cccnc2)c1	none
CCCC(=O)N1C[C@@H]2[C@H](c3ccccc31)[C@H](CO)N2C(=O)CC1CC1	none (no result: SMARCA2 activ, ARFGAP1 inhibitor, ASAP1 GAP inh)
C/C(N)=C(/C#N)C(=O)CSc1nnc(C)n1-c1ccccc1	none (no result: esBAF inh)
CN(C)S(=O)(=O)c1ccc2c(c1)C(=O)c1cc(S(=O)(=O)N(C)C)ccc1CC2	none
C[C@@H]1CN([C@@H](C)CO)C(=O)c2cc(NS(=O)(=O)c3cn(C)cn3)ccc2O[C@@H](C)CCCCO[C@H]1CN(C)S(=O)(=O)c1ccc(F)cc1	none (no result: SMARCA2 activ, ARFGAP1 inhibitor, ASAP1 GAP inh)
COc1ccc(C2/C(=C(/O)c3ccccc3)C(=O)C(=O)N2c2ccccn2)cc1 (stereo not drawn)	SMARCA2 activ 10.1 | SMARCA2 act conf inactive | VP16 Luc act inactive
CC(=O)Nc1ccc2c(c1)C(=O)N(C)[C@@H]1CC[C@H](CC(=O)NCc3ccc(F)cc3)O[C@H]1CO2	none (no result: SMARCA2 activ, ARFGAP1 inhibitor, ASAP1 GAP inh)
O=C(Cc1cccs1)NCc1cccc(CNC(=O)Cc2cccs2)c1	none
O=C(O)c1cnc2ccccc2n1	none (no result: esBAF inh)
CC(C)CN1C(=O)c2ccc(C(=O)Nc3ccncc3)cc2C1=O	none
COc1ccc(-c2cc(=O)c3ccccc3s2)cc1	SMARCA2 activ 8.8 | SMARCA2 act conf inactive | VP16 Luc act 9.7
O=C(Nc1ccc(Cl)cn1)c1ccc([N+](=O)[O-])o1	SMARCA2 activ 10.8 (no result: esBAF inh) | SMARCA2 act conf 13.8 | VP16 Luc act inactive
Cc1ccc(NC(=O)c2oc3ccccc3c2C)nc1	none (no result: esBAF inh)
C=C(C)C(=O)OC1(C(F)(F)F)Oc2cc(C)ccc2NC1=O (stereo not drawn)	SMARCA2 activ 21 | SMARCA2 act conf inactive | VP16 Luc act inactive
C[C@@H]1CN([C@H](C)CO)C(=O)c2cc(C#Cc3cccc(F)c3)cnc2O[C@H]1CN(C)C(=O)c1ccccc1F	none (no result: SMARCA2 activ, ARFGAP1 inhibitor, ASAP1 GAP inh)
Cc1nc2ccc([N+](=O)[O-])cc2[nH]1	none (no result: esBAF inh)
CCCCN1C(=O)C(=O)NC[C@H]1Cc1cccc2ccccc12	none (no result: esBAF inh)
Cc1ccc2[nH]cc(C(=O)NCc3cccs3)c(=O)c2c1	none
Cc1ccc(C(=O)NC(=S)Nc2ccc3c(c2)OCCO3)c(C)c1	none
COc1ccc(Nc2nc(C)c(-c3ccccc3)s2)cc1	SMARCA2 activ 11 (no result: esBAF inh) | SMARCA2 act conf inactive | VP16 Luc act 5.9
NC(=O)c1sc2nc3c(cc2c1N)CCCCCC3	SMARCA2 activ 11, esBAF inh 46 | SMARCA2 act conf inactive | VP16 Luc act inactive
Cc1cc(O)ccc1Nc1cc(-c2cccc(N(C)C)c2)ncn1	SMARCA2 activ 11, esBAF inh 55 | SMARCA2 act conf 11 | VP16 Luc act 11
COC(=O)c1nn(-c2ccc3c(c2)CCN3C(C)=O)cc1O	none (no result: esBAF inh)
CCOC(=O)C1(N(CC)CC)Sc2cc(C)ccc2NC1=O (stereo not drawn)	none
CC(=O)Oc1ccc(-c2cc3c(OC(C)=O)cc(OC(C)=O)cc3oc2=O)cc1	none
CC(=O)Nc1ccc(NC(=O)C2CCCCC2C(=O)O)cc1 (stereo not drawn)	none (no result: esBAF inh)
C[C@H]1CCCCO[C@H](CN(C)C(=O)Nc2ccc(F)cc2)[C@@H](C)CN([C@@H](C)CO)C(=O)c2cc(NS(C)(=O)=O)ccc2O1	none (no result: SMARCA2 activ, ARFGAP1 inhibitor, ASAP1 GAP inh)
CC(=O)c1ccc(NC(=O)/C(Cl)=C/c2ccccc2)cc1	SMARCA2 activ 9.7 (no result: esBAF inh) | SMARCA2 act conf 13.4 | VP16 Luc act 12.4
COc1ccc(S(=O)(=O)N[C@H]2CC[C@@H](CC(=O)NCc3ccccc3F)O[C@@H]2CO)cc1	none (no result: SMARCA2 activ, ARFGAP1 inhibitor, ASAP1 GAP inh)
COc1cccc(NC(=O)C2CC2(c2cccc(OC)c2)c2cccc(OC)c2)c1 (stereo not drawn)	none (no result: esBAF inh)
Oc1ccccc1/C=N/N1CCCCC1	none (no result: esBAF inh)
Cc1nnc2c(N(C)S(=O)(=O)c3ccccc3)nc3ccccc3n12	SMARCA2 activ 8.2 | SMARCA2 act conf 9.0 | VP16 Luc act inactive
CCC(=O)NC1=C(Nc2ccc(N)cc2)C(=O)c2ccccc2C1=O	SMARCA2 activ 9.0 | SMARCA2 act conf inactive | VP16 Luc act 11
Cn1c2ccccc2c2nnc(SCCN3CCOCC3)nc21	SMARCA2 activ 10 | SMARCA2 act conf inactive | VP16 Luc act inactive
CCCOc1ccc(/C(O)=C2\C(=O)C(=O)N(c3ccccn3)C2c2ccccc2F)cc1C (stereo not drawn)	SMARCA2 activ 14.7 | SMARCA2 act conf inactive | VP16 Luc act inactive
